# Experimental data as given in ChEMBL document CHEMBL1687722, “Mode of action of Ranbezolid against staphylococci and structural modeling studies of its interaction with ribosomes” (Antimicrob Agents Chemother, 2009).
# Calls of active or inactive are those of the source. No cut-off for these calls is given here.
# Tests used:
# Staphylococcus aureus [1] = test: Antimicrobial activity against Staphylococcus aureus ATCC 25923 by microdilution method; assay type: functional
# [2] = test system: Staphylococcus epidermidis; test: Antimicrobial activity against Staphylococcus epidermidis ATCC 23760 by microdilution method; assay type: functional
# Procedure, shortened: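 MIC determined by broth microdilution in the course of the macromolecular synthesis work; cultures grown in Mueller-Hinton broth.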
# Staphylococcus aureus [3] = test: Inhibition of protein synthesis in Staphylococcus aureus ATCC 25923 assessed as incorporation of [14C]isoleucine at 1 ug/ml by liquid scintillation counter; assay type: functional, organism-based
# Procedure, shortened: (§1)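 Whole-cell macromolecular synthesis. Cells grown in MHB to early log phase (OD600 0.3) were given a labelled precursor: [3H]thymidine, [3H]uridine or [3H]N-acetylglucosamine at 1 µCi/ml, or [14C]isoleucine or [14C]acetate at 0.1 µCi/ml. Drug was added 5 min later. Macromolecules were precipitated with ice-cold TCA (5% final), filtered, dried overnight at 37°C and counted by scintillation. A pathway-specific antibiotic was run as positive control.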
# [4] = test system: Staphylococcus epidermidis; test: Inhibition of protein synthesis in Staphylococcus epidermidis ATCC 23760 assessed as incorporation of [14C]isoleucine at 1 ug/ml by liquid scintillation counter; assay type: functional, organism-based; procedure, shortened: as §1
# Staphylococcus aureus [5] = test: Inhibition of DNA synthesis in Staphylococcus aureus ATCC 25923 assessed as incorporation of [3H]thymidine at 1 ug/ml by liquid scintillation counter; assay type: functional, organism-based; procedure, shortened: as §1
# [6] = test system: Staphylococcus epidermidis; test: Inhibition of DNA synthesis in Staphylococcus epidermidis ATCC 23760 assessed as incorporation of [3H]thymidine at 1 ug/ml by liquid scintillation counter; assay type: functional, organism-based; procedure, shortened: as §1
# Staphylococcus aureus [7] = test: Inhibition of RNA synthesis in Staphylococcus aureus ATCC 25923 assessed as incorporation of [3H]uridine at 1 ug/ml by liquid scintillation counter; assay type: functional, organism-based; procedure, shortened: as §1
# [8] = test system: Staphylococcus epidermidis; test: Inhibition of RNA synthesis in Staphylococcus epidermidis ATCC 23760 assessed as incorporation of [3H]uridine at 1 ug/ml by liquid scintillation counter; assay type: functional, organism-based; procedure, shortened: as §1
# [9] = test system: Staphylococcus epidermidis; test: Inhibition of cell wall synthesis in Staphylococcus epidermidis ATCC 23760 assessed as incorporation of [3H]N-acetylglucosamine at 1 ug/ml after 60 mins by liquid scintillation counter; assay type: functional, organism-based; procedure, shortened: as §1
# [10] = test system: Staphylococcus epidermidis; test: Inhibition of lipid synthesis in Staphylococcus epidermidis ATCC 23760 assessed as incorporation of [14C]acetate at 1 ug/ml after 60 mins by liquid scintillation counter; assay type: functional, organism-based; procedure, shortened: as §1
# Staphylococcus aureus [11] = test: Bacteriostatic activity against Staphylococcus aureus ATCC 25923 at 8 times MIC after 30 hrs by time-kill analysis; assay type: functional, organism-based
# Staphylococcus aureus [12] = test: Bactericidal activity against Staphylococcus aureus ATCC 25923 at 16 ug/ml by time-kill analysis; assay type: functional, organism-based
# [13] = test system: Staphylococcus epidermidis; test: Bactericidal activity against Staphylococcus epidermidis ATCC 23760 by time-kill analysis; assay type: functional
# [14] = test system: Staphylococcus epidermidis; test: Bactericidal activity against Staphylococcus epidermidis ATCC 23760 at 8 ug/ml after 4 hrs by time-kill analysis; assay type: functional, organism-based
# [15] = test system: Staphylococcus epidermidis; test: Bactericidal activity against Staphylococcus epidermidis ATCC 23760 at 4 ug/ml after 6 hrs by time-kill analysis; assay type: functional, organism-based
# Staphylococcus aureus [16] = test: Induction of bacterial membrane damage in Staphylococcus aureus ATCC 25923 at 4 ug/mL by BacLight assay; assay type: functional, organism-based
# Procedure, shortened: (§2)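 BacLight membrane integrity. Mid-log MHB cultures (OD600 0.5–0.6) were washed and resuspended in water, then exposed to drug at 1–8 µg/ml for 15–30 min at room temperature (25°C) with shaking. Cells were washed, set to OD670 0.325 and stained with Syto 9/propidium iodide for 15 min in the dark. The Syto 9 (480/500 nm) to PI (490/635 nm) fluorescence ratio was compared with untreated controls. Valinomycin and CCCP served as positive controls.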
# [17] = test system: Staphylococcus epidermidis; test: Induction of bacterial membrane damage in Staphylococcus epidermidis ATCC 23760 at 4 ug/mL by BacLight assay; assay type: functional, organism-based; procedure, shortened: as §2
# [18] = Inhibition of ribosomal activity in Escherichia coli S30 by coupled transcription/translation assay; assay type: subcellular, Ribosome
# Procedure, shortened: (§3)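 Cell-free coupled transcription/translation of a luciferase gene, using E. coli S30 extract (bacterial) or a TNT kit (mammalian ribosomes). Percent inhibition of luciferase activity across a range of drug concentrations was calculated relative to the no-drug control.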
# Ribosome = test: Inhibition of mammalian ribosomal activity by coupled transcription/translation assay; assay type: subcellular; procedure, shortened: as §3
# [19] = Ratio of IC50 for mammalian ribosomal activity to ribosomal activity in Escherichia coli S30 by coupled transcription/translation assay; assay type: subcellular; details: Ribosome
# [20] = test system: Staphylococcus epidermidis; test: Induction of bacterial membrane damage in Staphylococcus epidermidis ATCC 23760 at 2 to 8 ug/mL by BacLight assay; assay type: functional, organism-based; procedure, shortened: as §2
# [21] = test system: Staphylococcus epidermidis; test: Induction of bacterial membrane damage in Staphylococcus epidermidis ATCC 23760 at 2 ug/mL by BacLight assay relative to untreated control; assay type: functional; procedure, shortened: as §2
# [22] = test system: Staphylococcus epidermidis; test: Induction of bacterial membrane damage in Staphylococcus epidermidis ATCC 23760 at 1 ug/mL by BacLight assay relative to untreated control; assay type: functional, organism-based; procedure, shortened: as §2
# Staphylococcus aureus [23] = test: Inhibition of protein synthesis in Staphylococcus aureus ATCC 25923 assessed as incorporation of [14C]isoleucine at 2 ug/ml by liquid scintillation counter; assay type: functional, organism-based; procedure, shortened: as §1
# [24] = test system: Staphylococcus epidermidis; test: Inhibition of protein synthesis in Staphylococcus epidermidis ATCC 23760 assessed as incorporation of [14C]isoleucine at 2 ug/ml by liquid scintillation counter; assay type: functional, organism-based; procedure, shortened: as §1
# Staphylococcus aureus [25] = test: Inhibition of DNA synthesis in Staphylococcus aureus ATCC 25923 assessed as incorporation of [3H]thymidine at 2 ug/ml by liquid scintillation counter; assay type: functional, organism-based; procedure, shortened: as §1
# [26] = test system: Staphylococcus epidermidis; test: Inhibition of DNA synthesis in Staphylococcus epidermidis ATCC 23760 assessed as incorporation of [3H]thymidine at 2 ug/ml by liquid scintillation counter; assay type: functional, organism-based; procedure, shortened: as §1
# Staphylococcus aureus [27] = test: Inhibition of RNA synthesis in Staphylococcus aureus ATCC 25923 assessed as incorporation of [3H]uridine at 2 ug/ml by liquid scintillation counter; assay type: functional, organism-based; procedure, shortened: as §1
# [28] = test system: Staphylococcus epidermidis; test: Inhibition of RNA synthesis in Staphylococcus epidermidis ATCC 23760 assessed as incorporation of [3H]uridine at 2 ug/ml by liquid scintillation counter; assay type: functional, organism-based; procedure, shortened: as §1
# [29] = test system: Staphylococcus epidermidis; test: Inhibition of cell wall synthesis in Staphylococcus epidermidis ATCC 23760 assessed as incorporation of [3H]N-acetylglucosamine at 2 ug/ml after 60 mins by liquid scintillation counter; assay type: functional, organism-based; procedure, shortened: as §1
# [30] = test system: Staphylococcus epidermidis; test: Inhibition of lipid synthesis in Staphylococcus epidermidis ATCC 23760 assessed as incorporation of [14C]acetate at 2 ug/ml after 60 mins by liquid scintillation counter; assay type: functional, organism-based; procedure, shortened: as §1
# [31] = test system: Staphylococcus epidermidis; test: Bacteriostatic activity against Staphylococcus epidermidis ATCC 23760 at 4 X MIC after 24 hrs by time-kill analysis; assay type: functional, organism-based
# Staphylococcus aureus [32] = test: Induction of bacterial membrane damage in Staphylococcus aureus ATCC 25923 at 15 uM by BacLight assay; assay type: functional
# Procedure, shortened: (§4)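 Mid-log cells (overnight MHB culture at 37°C, diluted 1:100, grown to OD600 0.5–0.6) washed in water, diluted 1:20 into water containing compound, shaken 15–30 min at room temperature (25°C). Washed, adjusted to OD670 0.325, stained with BacLight reagent (3 µl/ml) for 15 min in the dark. Syto 9 (480/500 nm)/propidium iodide (490/635 nm) fluorescence ratio expressed versus control; <40% of control indicates membrane damage.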
# [33] = test system: Staphylococcus epidermidis; test: Induction of bacterial membrane damage in Staphylococcus epidermidis ATCC 23760 at 15 uM by BacLight assay; assay type: functional; procedure, shortened: as §4
# Staphylococcus aureus [34] = test: Induction of bacterial membrane damage in Staphylococcus aureus ATCC 25923 at 100 uM by BacLight assay; assay type: functional; procedure, shortened: as §4
# [35] = test system: Staphylococcus epidermidis; test: Induction of bacterial membrane damage in Staphylococcus epidermidis ATCC 23760 at 100 uM by BacLight assay; assay type: functional; procedure, shortened: as §4
smiles,measurement,setting,value
CC(=O)NC[C@H]1CN(c2ccc(N3CCN(Cc4ccc([N+](=O)[O-])o4)CC3)c(F)c2)C(=O)O1 [RANBEZOLID],MIC,Staphylococcus aureus [1],1 µg/mL
same,MIC,[2],1 µg/mL
same,inhibition,Staphylococcus aureus [3],Active
same,inhibition,[4],Active
same,inhibition,Staphylococcus aureus [5],inactive
same,inhibition,[6],inactive
same,inhibition,Staphylococcus aureus [7],inactive
same,inhibition,[8],inactive
same,inhibition,[9],Active
same,inhibition,[10],Active
same,Activity,Staphylococcus aureus [11],Active
same,Activity,Staphylococcus aureus [12],Active
same,Activity,[13],99.9%
same,Activity,[14],Active
same,Activity,[15],Active
same,Activity,Staphylococcus aureus [16],inactive
same,Activity,[17],Active
same,IC50,[18],0.017 mM
same,IC50,Ribosome,14.7 mM
same,Ratio,[19],865
same,Activity,[20],Active
same,Activity,[21],50%
same,Activity,[22],inactive
CC(=O)NC[C@H]1CN(c2ccc(N3CCOCC3)c(F)c2)C(=O)O1 [LINEZOLID],MIC,[2],2 µg/mL
same,inhibition,Staphylococcus aureus [23],Active
same,inhibition,[24],Active
same,inhibition,Staphylococcus aureus [25],inactive
same,inhibition,[26],inactive
same,inhibition,Staphylococcus aureus [27],inactive
same,inhibition,[28],inactive
same,inhibition,[29],Active
same,inhibition,[30],Active
same,Activity,Staphylococcus aureus [11],Active
same,Activity,[31],Active
same,Activity,Staphylococcus aureus [16],inactive
same,Activity,[17],inactive
same,IC50,[18],0.1 mM
same,IC50,Ribosome,11.9 mM
N#CC(C#N)=NNc1cccc(Cl)c1 [CARBONYL CYANIDE M-CHLOROPHENYLHYDRAZONE],Activity,Staphylococcus aureus [32],<40%
same,Activity,[33],<40%
CC(C)[C@@H]1NC(=O)[C@H](C)OC(=O)[C@@H](C(C)C)NC(=O)[C@@H](C(C)C)OC(=O)[C@H](C(C)C)NC(=O)[C@H](C)OC(=O)[C@@H](C(C)C)NC(=O)[C@@H](C(C)C)OC(=O)[C@H](C(C)C)NC(=O)[C@H](C)OC(=O)[C@@H](C(C)C)NC(=O)[C@@H](C(C)C)OC1=O [VALINOMYCIN],Activity,Staphylococcus aureus [34],<40%
same,Activity,[35],<40%
